ChEMBL document CHEMBL1156338 (J Med Chem, 2010)
The source made the active and inactive calls. The calls are words filed in the database; no cut-off is given here.

Legend:
[1] = tested on: Rattus norvegicus; assay: Antiarthritic activity against porcine type 2 collagen-induced arthritis in po dosed Lewis rat model assessed as reduction of paw swelling administered qd for 7 days relative to control; type: functional
Procedure, shortened: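 Arthritis induced by intradermal porcine type II collagen emulsified 1:1 in incomplete Freund's adjuvant; rats grouped at disease onset (day 0, 10-12 days after immunization). Oral dosing once daily for 7 days in vehicle 15% HPBCD, 1% HPMC, 1% Pluronic F68, pH 2.2.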

[2] = biological target: T1, Nuclear receptor subfamily 1 group I member 2 (Homo sapiens, UniProt O75469); assay: Transactivation of human PXR expressed in HepG2 cells at 2 uM after 24 hrs by luciferase reporter gene assay relative to rifampin; type: cell-based; conditions: hepg2, 24 h
T1 sequence (O75469 whole entry): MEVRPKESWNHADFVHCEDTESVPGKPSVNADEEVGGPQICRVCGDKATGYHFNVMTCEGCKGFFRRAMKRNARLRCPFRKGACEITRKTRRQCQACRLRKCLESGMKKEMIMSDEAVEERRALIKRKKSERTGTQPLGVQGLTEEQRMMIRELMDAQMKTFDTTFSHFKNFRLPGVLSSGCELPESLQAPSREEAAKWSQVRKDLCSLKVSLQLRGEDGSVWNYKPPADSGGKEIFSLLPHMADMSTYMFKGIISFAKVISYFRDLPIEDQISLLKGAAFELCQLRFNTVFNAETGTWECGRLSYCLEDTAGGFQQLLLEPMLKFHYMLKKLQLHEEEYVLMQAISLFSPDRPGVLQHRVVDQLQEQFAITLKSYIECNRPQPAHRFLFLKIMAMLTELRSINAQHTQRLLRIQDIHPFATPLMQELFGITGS
Procedure, shortened: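 HepG2 cells transfected with a CYP3A4-promoter luciferase reporter and human PXR cDNA. Compound added from DMSO stocks to final 2 and 10 μM in buffer and incubated 24 h. Luciferase activity read by chemiluminescence and reported as percent of the rifampin (10 μM) positive control.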

[3] = AUC (0 to 24 hrs) in porcine type 2 collagen-induced arthritis Lewis rat model at 0.01 to 1 mg/kg, po; type: ADME, organism-based; design: dose 0.01-1 mg/kg, route oral; conditions: in vivo
[4] = AUC (0 to infinity) in Sprague-Dawley rat at 2 mg/kg, po; type: ADME, organism-based; design: time infinity, dose 2 mg/kg, route oral; conditions: plasma
[5] = Clearance in Sprague-Dawley rat at 2 mg/kg, iv; type: ADME, organism-based; design: dose 2 mg/kg, route intravenous; conditions: in vivo
[6] = biological target: RAF proto-oncogene serine/threonine-protein kinase (Homo sapiens, UniProt P04049); assay: Inhibition of RAF1 at 1 uM relative to control
Sequence of RAF proto-oncogene serine/threonine-protein kinase (P04049 whole entry): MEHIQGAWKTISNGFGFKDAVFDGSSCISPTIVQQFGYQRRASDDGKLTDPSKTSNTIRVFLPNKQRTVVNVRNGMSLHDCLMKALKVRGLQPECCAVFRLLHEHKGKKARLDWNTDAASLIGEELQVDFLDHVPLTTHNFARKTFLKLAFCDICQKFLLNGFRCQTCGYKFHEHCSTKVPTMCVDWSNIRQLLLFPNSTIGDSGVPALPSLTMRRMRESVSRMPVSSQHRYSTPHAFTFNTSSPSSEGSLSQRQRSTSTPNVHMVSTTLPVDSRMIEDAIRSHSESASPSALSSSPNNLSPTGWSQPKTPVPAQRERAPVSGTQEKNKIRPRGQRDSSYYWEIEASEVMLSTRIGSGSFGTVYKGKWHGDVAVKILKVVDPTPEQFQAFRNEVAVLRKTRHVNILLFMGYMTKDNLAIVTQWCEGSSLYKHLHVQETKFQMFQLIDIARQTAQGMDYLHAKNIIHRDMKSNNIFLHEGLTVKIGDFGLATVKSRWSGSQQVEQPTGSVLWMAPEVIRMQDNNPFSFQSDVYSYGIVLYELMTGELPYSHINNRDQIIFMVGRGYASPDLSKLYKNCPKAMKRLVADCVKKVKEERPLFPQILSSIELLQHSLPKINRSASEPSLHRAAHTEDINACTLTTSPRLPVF

[7] = biological target: Platelet-derived growth factor receptor alpha (Homo sapiens, UniProt P16234); assay: Binding affinity to PDGFRalpha
Sequence of Platelet-derived growth factor receptor alpha (P16234 whole entry): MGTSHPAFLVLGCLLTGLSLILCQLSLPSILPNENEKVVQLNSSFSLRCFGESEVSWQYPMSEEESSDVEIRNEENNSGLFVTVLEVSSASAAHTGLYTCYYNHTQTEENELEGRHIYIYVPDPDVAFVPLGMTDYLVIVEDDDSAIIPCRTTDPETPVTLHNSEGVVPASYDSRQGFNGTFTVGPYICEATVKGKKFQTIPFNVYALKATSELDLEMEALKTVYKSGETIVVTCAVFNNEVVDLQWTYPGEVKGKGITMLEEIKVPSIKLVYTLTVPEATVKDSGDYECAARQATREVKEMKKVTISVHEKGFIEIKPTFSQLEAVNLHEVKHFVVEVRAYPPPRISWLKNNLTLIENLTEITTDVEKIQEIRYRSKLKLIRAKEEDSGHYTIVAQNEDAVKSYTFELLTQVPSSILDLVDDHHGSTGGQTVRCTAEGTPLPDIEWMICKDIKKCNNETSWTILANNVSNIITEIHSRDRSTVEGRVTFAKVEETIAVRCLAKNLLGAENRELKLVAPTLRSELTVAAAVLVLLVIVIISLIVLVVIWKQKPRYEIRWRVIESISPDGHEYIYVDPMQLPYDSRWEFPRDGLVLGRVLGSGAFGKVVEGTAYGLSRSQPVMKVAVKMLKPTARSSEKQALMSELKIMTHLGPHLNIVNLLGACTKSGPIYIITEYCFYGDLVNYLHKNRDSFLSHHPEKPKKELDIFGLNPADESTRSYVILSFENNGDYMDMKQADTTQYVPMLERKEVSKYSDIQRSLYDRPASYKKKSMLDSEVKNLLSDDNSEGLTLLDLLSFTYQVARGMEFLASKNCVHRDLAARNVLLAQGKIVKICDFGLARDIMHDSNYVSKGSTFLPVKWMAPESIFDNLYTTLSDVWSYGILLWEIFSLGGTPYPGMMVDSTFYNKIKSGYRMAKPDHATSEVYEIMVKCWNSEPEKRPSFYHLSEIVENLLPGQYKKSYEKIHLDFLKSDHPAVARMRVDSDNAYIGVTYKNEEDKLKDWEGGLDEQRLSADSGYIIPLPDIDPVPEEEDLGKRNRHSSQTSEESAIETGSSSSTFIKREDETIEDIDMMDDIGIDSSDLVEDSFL

[8] = biological target: T2, Cytochrome P450 1A2 (Homo sapiens, UniProt P05177); assay: Induction of CYP1A2 in human hepatocytes at 25 uM; type: ADME, cell-based, Hepatocyte
T2 sequence (P05177 whole entry): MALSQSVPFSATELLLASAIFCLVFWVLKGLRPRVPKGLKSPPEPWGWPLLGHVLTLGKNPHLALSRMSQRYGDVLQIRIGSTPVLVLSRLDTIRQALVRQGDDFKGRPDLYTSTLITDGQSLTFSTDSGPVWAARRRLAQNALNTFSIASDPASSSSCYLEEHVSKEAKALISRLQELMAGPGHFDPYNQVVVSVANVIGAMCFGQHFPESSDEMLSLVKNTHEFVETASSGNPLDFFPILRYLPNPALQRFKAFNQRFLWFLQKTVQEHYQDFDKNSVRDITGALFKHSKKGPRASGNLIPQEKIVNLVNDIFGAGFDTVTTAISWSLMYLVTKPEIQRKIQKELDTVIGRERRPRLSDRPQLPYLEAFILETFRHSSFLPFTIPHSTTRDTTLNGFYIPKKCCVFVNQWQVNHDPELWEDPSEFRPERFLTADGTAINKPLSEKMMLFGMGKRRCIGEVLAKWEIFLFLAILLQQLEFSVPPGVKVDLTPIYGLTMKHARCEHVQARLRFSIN

[9] = Cmax in porcine type 2 collagen-induced arthritis Lewis rat model at 0.01 to 1 mg/kg, po; type: ADME, organism-based; design: dose 0.01-1 mg/kg, route oral; conditions: in vivo
[10] = in vitro; conditions: human, Caco-2
[11] = biological target: Cytochrome P450 2D6 (Homo sapiens, UniProt P10635); assay: Inhibition of CYP2D6 in human liver microsomes; type: ADME, Microsome
Sequence of Cytochrome P450 2D6 (P10635 whole entry): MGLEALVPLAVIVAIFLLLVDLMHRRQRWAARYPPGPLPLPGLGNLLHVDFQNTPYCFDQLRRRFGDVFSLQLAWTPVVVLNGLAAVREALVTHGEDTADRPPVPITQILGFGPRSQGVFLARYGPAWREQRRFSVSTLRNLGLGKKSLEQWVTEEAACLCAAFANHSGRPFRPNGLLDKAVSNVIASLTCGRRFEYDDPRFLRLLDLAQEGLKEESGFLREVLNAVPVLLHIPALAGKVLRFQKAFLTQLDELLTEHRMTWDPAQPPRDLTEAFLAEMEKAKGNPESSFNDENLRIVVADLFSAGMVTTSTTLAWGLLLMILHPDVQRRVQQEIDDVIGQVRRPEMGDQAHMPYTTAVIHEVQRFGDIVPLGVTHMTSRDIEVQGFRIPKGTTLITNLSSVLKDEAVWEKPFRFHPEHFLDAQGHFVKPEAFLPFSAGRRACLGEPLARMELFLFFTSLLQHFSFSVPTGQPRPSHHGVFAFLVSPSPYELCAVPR

[12] = biological target: T3, Mitogen-activated protein kinase 11 (Homo sapiens, UniProt Q15759); assay: Inhibition of p38beta
T3 sequence (Q15759 whole entry): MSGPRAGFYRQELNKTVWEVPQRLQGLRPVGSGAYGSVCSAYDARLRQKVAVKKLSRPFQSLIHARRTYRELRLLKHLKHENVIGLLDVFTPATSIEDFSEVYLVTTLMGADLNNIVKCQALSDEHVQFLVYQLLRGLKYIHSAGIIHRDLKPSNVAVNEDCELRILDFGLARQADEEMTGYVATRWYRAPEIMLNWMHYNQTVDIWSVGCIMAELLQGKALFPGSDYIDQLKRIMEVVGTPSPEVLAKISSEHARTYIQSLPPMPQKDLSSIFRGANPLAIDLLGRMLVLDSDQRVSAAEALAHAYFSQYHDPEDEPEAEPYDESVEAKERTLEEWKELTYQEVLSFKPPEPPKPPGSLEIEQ

[13] = biological target: Mitogen-activated protein kinase 14 (Homo sapiens, UniProt Q16539); assay: Inhibition of p38alpha at 1 uM relative to control
Sequence of Mitogen-activated protein kinase 14 (Q16539 whole entry): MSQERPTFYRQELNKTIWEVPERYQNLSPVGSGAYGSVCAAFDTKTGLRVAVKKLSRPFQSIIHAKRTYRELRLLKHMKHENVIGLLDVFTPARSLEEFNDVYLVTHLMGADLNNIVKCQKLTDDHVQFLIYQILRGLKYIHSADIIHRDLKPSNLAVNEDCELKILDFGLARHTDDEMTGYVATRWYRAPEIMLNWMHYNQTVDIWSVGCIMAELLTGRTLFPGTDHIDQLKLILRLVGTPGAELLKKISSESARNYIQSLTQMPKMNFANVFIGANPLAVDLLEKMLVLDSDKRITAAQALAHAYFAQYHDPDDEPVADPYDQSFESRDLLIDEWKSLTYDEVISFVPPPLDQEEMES

[14] = biological target: Cytochrome P450 3A4 (Homo sapiens, UniProt P08684); assay: Inhibition of CYP3A4 in human liver microsomes; type: ADME, Microsome
Sequence of Cytochrome P450 3A4 (P08684 whole entry): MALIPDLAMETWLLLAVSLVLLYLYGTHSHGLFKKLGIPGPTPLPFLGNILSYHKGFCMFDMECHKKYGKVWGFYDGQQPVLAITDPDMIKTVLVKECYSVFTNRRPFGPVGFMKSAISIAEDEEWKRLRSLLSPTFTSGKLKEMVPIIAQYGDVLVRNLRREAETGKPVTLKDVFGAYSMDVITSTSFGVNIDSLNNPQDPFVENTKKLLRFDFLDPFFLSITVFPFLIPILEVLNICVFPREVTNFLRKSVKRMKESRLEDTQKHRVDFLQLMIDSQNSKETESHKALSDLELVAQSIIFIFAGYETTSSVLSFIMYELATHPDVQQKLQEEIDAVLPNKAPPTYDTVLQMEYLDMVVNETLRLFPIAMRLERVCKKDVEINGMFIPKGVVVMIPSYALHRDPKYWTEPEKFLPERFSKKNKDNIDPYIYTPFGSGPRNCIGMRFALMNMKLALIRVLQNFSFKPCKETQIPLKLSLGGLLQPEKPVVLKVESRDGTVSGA

[15] = biological target: T4, Mitogen-activated protein kinase 12 (Homo sapiens, UniProt P53778); assay: Inhibition of p38-gamma
T4 sequence (P53778 whole entry): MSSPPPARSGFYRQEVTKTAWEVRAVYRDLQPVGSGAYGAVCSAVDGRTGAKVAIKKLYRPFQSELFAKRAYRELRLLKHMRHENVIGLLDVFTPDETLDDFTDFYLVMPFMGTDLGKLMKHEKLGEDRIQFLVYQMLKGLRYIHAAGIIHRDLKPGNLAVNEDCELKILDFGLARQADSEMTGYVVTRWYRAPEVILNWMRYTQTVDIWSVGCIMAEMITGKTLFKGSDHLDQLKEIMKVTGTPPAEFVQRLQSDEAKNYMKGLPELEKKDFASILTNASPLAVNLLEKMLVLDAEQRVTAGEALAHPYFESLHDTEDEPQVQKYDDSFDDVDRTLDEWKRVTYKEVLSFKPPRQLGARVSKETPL

[16] = biological target: T3, Mitogen-activated protein kinase 11; assay: Binding affinity to p38beta
[17] = tested on: Rattus norvegicus; assay: Antiarthritic activity against porcine type 2 collagen-induced arthritis Lewis rat model assessed as area under the paw swelling curve at 0.01 to 1 mg/kg, po relative to control; type: functional, organism-based
Procedure, shortened: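 Lewis rats immunized by intradermal porcine type II collagen emulsified 1:1 in incomplete Freund's adjuvant. Grouped at disease onset (day 0, 10-12 days post-immunization). Oral dosing once daily for 7 days in 15% HPBCD, 1% HPMC, 1% Pluronic F68, pH 2.2. Paw diameter measured daily days 0-7.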

[18] = tested on: Blood; assay: Inhibition of IL-8 production in TNFalpha challenged human whole blood after 16 to 18 hrs; type: functional, tissue-based; conditions: Homo sapiens, Blood; read-out: IC50
Procedure, shortened: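 Heparinized blood from healthy nonmedicated donors, 50% final in RPMI 1640 with 10% human AB serum. Ten-point compound titration preincubated 1 h at 37 C, 5% CO2, then TNF-alpha 1 nM final added for 16-18 h. Plasma IL-8 measured by electrochemiluminescent antibody sandwich assay; IC50 is the mean of at least three independent dose-response curves.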

Cc1ccc(C(=O)NC2CC2)cc1-c1cc2cnn(-c3c(F)cccc3F)c2n(C)c1=O
Activity [1]: Dose-dependent effect
ED50 ([1]; 168 h): ≤ 0.01 mg/kg
Activity [2]: 5%
AUC(0-t) [3]: 180 nM·h
AUC(0-inf) [4]: 3.99 µg·h/mL
clearance [5]: 0.22 L/h/kg
inhibition [6]: < 50%
Kd [7]: 1.1 µM
Activity [8]: Not Active
Cmax [9]: 0.011 µM
Papp B→A [10]: 270 nm/s
IC50 [11]: > 25 µM
Ki [12]: 0.0025 µM
inhibition [13]: < 50%
IC50 [14]: > 25 µM
Ki [15]: 3.5 µM
Kd [16]: 0.00067 µM
Activity [17]: Active
IC50 [18]: 0.0017 µM
